Assay results pooled from the literature.
Protocols differ between the studies behind these lines.
Target: Dual specificity mitogen-activated protein kinase kinase 7 (MAP2K7, Homo sapiens, UniProt O14733)
One construct used (O14733 1-419): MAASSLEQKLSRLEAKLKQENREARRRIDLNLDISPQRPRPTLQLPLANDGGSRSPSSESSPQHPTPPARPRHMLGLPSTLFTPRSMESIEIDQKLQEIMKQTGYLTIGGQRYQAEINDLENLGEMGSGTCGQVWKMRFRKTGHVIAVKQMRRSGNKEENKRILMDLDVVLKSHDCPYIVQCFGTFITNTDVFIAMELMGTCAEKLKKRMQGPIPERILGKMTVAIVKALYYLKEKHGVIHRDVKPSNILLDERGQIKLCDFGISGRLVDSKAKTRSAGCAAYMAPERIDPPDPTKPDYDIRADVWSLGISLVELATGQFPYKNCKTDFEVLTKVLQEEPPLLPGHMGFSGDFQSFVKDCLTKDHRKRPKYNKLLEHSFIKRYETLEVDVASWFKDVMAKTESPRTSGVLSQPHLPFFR

Structure (SMILES)	test	conditions	remaining binding [%]
O=C(NCCCN1CCOCC1)c1ccc(Nc2ncc(Cl)c(-c3ccc(Cl)s3)n2)cc1	binding, competition with immobilised ligand	1 µM	87
CC1=C(C#N)[C@@H](c2ccc3[nH]nc(C)c3c2)C(C#N)=C(c2ccc(Cl)cc2)N1	cell-free assay, competition with immobilised ligand	1 µM	92.2
CCN1CCN(Cc2ccc(C(=O)Nc3ccc(C)c(Oc4ccc5c(c4)CC(=O)N5)c3)cc2C(F)(F)F)CC1	binding, competition with immobilised ligand	1 µM	97
CN(C)CC#Cc1ccc(OCCCc2sc(N3CCc4cccc(C(=O)Nc5nc6ccccc6s5)c4C3)nc2C(=O)O)c(F)c1	cell-free assay, competition with immobilised ligand	1 µM	69
Cc1cnn2ncc(-c3ccnc(N(C)C)n3)c2c1	binding	1 µM	71
Cc1nc(N2CC[C@@H](O)C2)ncc1-c1cc(C(F)(F)F)cc2[nH]ncc12	binding, competition with immobilised ligand	1 µM	64
CN(C)c1ncc(F)c(-c2cnn3ncccc23)n1	binding	1 µM	88
C[C@@H](c1cccc(C#N)c1)n1cc(Cl)cc(C(N)=O)c1=N	cell-free assay, competition with immobilised ligand	1 µM	99
O=C(NCCCN1CCOCC1)c1ccc(Nc2nccc(-c3cc4ccccc4s3)n2)cc1	binding, competition with immobilised ligand	1 µM	76
O=C(NCC1CCOCC1)c1n[nH]cc1NC(=O)c1c(F)cccc1F	binding, competition with immobilised ligand	1 µM	84
O=C(c1ccc(Nc2ncc(Cl)c(-c3ccc(Cl)s3)n2)cc1)N1CCC(N2CCCC2)CC1	binding, competition with immobilised ligand	1 µM	82
C[C@@H]1CCN(c2nccc(-c3cnn4ncccc34)n2)C1	binding	1 µM	100
FC(F)(F)Oc1cccc(-c2cnc3ccc(-c4ccncc4)nn23)c1	cell-free assay, competition with immobilised ligand	5 µM	96
CNC(=O)[C@@H]1CC[C@@H](n2c(-c3ccc4cnccc4c3)nc3ccc(C(=O)NCc4cccc(C(N)=O)c4)cc32)C1	binding, competition with immobilised ligand	1 µM	100
CN(C)c1nccc(-c2cnc3ncccn23)n1	binding	1 µM	88
Cc1nc(Cc2cccc(C(F)(F)F)c2)sc1-c1ccc(C(N)=O)nc1	cell-free assay, competition with immobilised ligand	1 µM	100
CN(C)c1nccc(-c2cnn3ncccc23)n1	binding	1 µM	100
CN(c1ccnc(CNc2nc(Nc3ccc4c(c3)CC(=O)N4)ncc2C(F)(F)F)n1)S(C)(=O)=O	cell-free assay, competition with immobilised ligand	1 µM	73
CC1CCCN1c1nccc(-c2cnn3ncccc23)n1 (centres unmarked)	binding	1 µM	100
COc1cnc(Nc2cccc(S(N)(=O)=O)c2)nc1N1CCN(c2ccccc2)C(=O)C1	binding, competition with immobilised ligand	1 µM	92
